pIC50: −log10 of the molar value.
What was measured:
Tubulin (Homo sapiens) [1] = molecular target: T1, Tubulin (Homo sapiens) (UniProt P68371+Q9H4B7+P0DPH7+P68366+Q13509+Q71U36+P04350+Q3ZCM7+P07437+P68363+Q9BQE3+Q6PEY2+Q13885+Q9BVA1+Q9BUF5); assay: Inhibition of tubulin polymerization in human NCI-H522 cells assessed as alpha-tubulin accumulation in cytoskeletal fraction after 24 hrs by Western blot analysis; format: cell-based
Outline: (§1)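 NCI-H522 cells were exposed for 24 h to compound (10, 30 or 100 nM) or DMSO vehicle. They were then lysed 5 min at 37 °C in hypotonic buffer (1 mM MgCl2, 2 mM EGTA, 0.5% NP-40, protease inhibitors, 20 mM Tris-HCl pH 6.8) and centrifuged at 15,000 × g for 10 min at 25 °C. α- and β-tubulin were assessed in the cytoskeletal fraction.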

Tubulin (Homo sapiens) [2] = molecular target: T1, Tubulin (Homo sapiens); assay: Inhibition of tubulin polymerization in human NCI-H522 cells assessed as beta-tubulin accumulation in cytoskeletal fraction after 24 hrs by Western blot analysis; format: cell-based; outline: as §1
Tubulin (Sus scrofa) = Tubulin (Sus scrofa) (UniProt P02554+P02550); assay: Inhibition of porcine brain tubulin polymerization measured every 30 seconds for 30 mins
NCI-H522 [3] = assay: Cytotoxicity against human NCI-H522 cells after 48 hrs by MTT assay; format: functional, cell-based; conditions: NCI-H522, 48 h
Detroit 551 = assay: Cytotoxicity against human Detroit 551 cells after 48 hrs; format: cell-based; conditions: Detroit 551, 48 h
Outline: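 MTT viability assay on log-phase cells at 37 °C, exposed to compound or DMSO vehicle for 48 h. MTT (1 mg/mL in PBS) was then added for 2 h, and absorbance was read at 570 nm with 630 nm correction. IC50 is the concentration giving 50% proliferation inhibition. Cells were cultured in 5% CO2: HL-60 in RPMI-1640 with 10% FBS; Hep3B in DMEM/F12 with 10% FBS; Detroit 551 in DMEM with 10% FBS.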

DU-145 = assay: Cytotoxicity against human DU145 cells after 48 hrs; format: functional; conditions: DU-145, 48 h
PC-3 = assay: Cytotoxicity against human PC3 cells after 48 hrs; format: functional; conditions: PC-3, 48 h
UO-31 = assay: Cytotoxicity against human UO31 cells after 48 hrs; format: functional; conditions: UO-31, 48 h
CAKI-1 = assay: Cytotoxicity against human CAKI-1 cells after 48 hrs; format: functional; conditions: CAKI-1, 48 h
OVCAR-5 = assay: Cytotoxicity against human OVCAR5 cells after 48 hrs; format: functional; conditions: OVCAR-5, 48 h
UACC-62 = assay: Cytotoxicity against human UACC62 cells after 48 hrs; format: functional; conditions: UACC-62, 48 h
MDA-MB-435 = assay: Cytotoxicity against human MDA-MB-435 cells after 48 hrs; format: functional; conditions: MDA-MB-435, 48 h
U-251 = assay: Cytotoxicity against human U251 cells after 48 hrs; format: functional; conditions: U-251, 48 h
SNB-75 = assay: Cytotoxicity against human SNB75 cells after 48 hrs; format: functional; conditions: SNB-75, 48 h
SNB-19 = assay: Cytotoxicity against human SNB19 cells after 48 hrs; format: functional; conditions: SNB-19, 48 h
SF-295 = assay: Cytotoxicity against human SF295 cells after 48 hrs; format: functional; conditions: SF-295, 48 h
SW-620 = assay: Cytotoxicity against human SW620 cells after 48 hrs; format: functional; conditions: SW-620, 48 h
HT-29 = assay: Cytotoxicity against human HT-29 cells after 48 hrs; format: functional; conditions: HT-29, 48 h
HCT-15 = assay: Cytotoxicity against human HCT15 cells after 48 hrs; format: functional; conditions: HCT-15, 48 h
HCC 2998 = assay: Cytotoxicity against human HCC2998 cells after 48 hrs; format: functional; conditions: HCC 2998, 48 h
HCT-116 = assay: Cytotoxicity against human HCT116 cells after 48 hrs; format: functional; conditions: HCT-116, 48 h
COLO 205 = assay: Cytotoxicity against human COLO205 cells after 48 hrs; format: functional; conditions: COLO 205, 48 h
NCI-H522 [4] = assay: Cytotoxicity against human NCI-H522 cells after 48 hrs; format: functional; conditions: NCI-H522, 48 h, read-out: pLC50 (the source's name) (converted)
NCI-H322M = assay: Cytotoxicity against human NCI-H322M cells after 48 hrs; format: functional
NCI-H460 = assay: Cytotoxicity against human NCI-H460 cells after 48 hrs; format: functional, cell-based; conditions: NCI-H460, 48 h
NCI-H23 = assay: Cytotoxicity against human NCI-H23 cells after 48 hrs; format: functional; conditions: NCI-H23, 48 h
[5] = Cytotoxicity against human EKVX cells after 48 hrs; format: functional
Outline: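 Tested in the NCI-60 human cancer cell line panel. Results are given as log concentrations: GI50 reduced cell growth to 50% […], TGI caused total growth inhibition, and LC50 killed 50% of the test population.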

K562 = assay: Cytotoxicity against human K562 cells after 48 hrs; format: functional; conditions: K562, 48 h
CCRF-CEM = assay: Cytotoxicity against human CCRF-CEM cells after 48 hrs; format: functional
[6] = read-out: pLC50 (the source's name) (converted)

Tubulin (Sus scrofa), sequence (P02550 whole entry, looked up): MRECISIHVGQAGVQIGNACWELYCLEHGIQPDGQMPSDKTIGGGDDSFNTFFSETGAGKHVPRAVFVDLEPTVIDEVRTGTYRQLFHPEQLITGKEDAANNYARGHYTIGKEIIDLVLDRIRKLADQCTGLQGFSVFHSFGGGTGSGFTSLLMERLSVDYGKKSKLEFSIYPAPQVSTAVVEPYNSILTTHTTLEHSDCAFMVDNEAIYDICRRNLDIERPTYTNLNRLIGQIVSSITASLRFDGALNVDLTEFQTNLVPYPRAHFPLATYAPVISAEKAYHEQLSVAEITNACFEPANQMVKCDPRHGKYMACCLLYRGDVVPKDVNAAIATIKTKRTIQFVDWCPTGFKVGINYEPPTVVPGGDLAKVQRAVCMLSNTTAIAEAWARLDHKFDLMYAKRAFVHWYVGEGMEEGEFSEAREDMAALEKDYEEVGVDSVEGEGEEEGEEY
Tubulin (Sus scrofa), sequence (P02554 whole entry, looked up): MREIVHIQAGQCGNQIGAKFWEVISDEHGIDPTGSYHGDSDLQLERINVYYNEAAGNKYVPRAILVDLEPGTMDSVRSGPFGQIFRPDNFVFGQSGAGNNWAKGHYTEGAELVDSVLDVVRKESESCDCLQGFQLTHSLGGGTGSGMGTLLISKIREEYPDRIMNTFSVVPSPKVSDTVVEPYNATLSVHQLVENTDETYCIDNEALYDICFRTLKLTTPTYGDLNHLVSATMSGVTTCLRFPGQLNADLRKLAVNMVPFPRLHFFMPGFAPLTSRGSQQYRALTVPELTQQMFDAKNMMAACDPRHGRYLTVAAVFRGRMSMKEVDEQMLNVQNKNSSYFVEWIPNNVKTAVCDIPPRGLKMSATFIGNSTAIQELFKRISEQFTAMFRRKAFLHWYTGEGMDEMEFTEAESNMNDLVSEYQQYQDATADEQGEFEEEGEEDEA

Q: What does the source list for COc1cc(O)cc(-c2cc(=O)c3cc(N4CCCC4)ccc3[nH]2)c1?
A: inhibition (Tubulin (Homo sapiens) [1]): Dose-dependent effect; inhibition (Tubulin (Homo sapiens) [2]): Dose-dependent effect; inhibition (Tubulin (Sus scrofa)): Dose-dependent effect; pIC50 (NCI-H522 [3]): 7.37; pIC50 (Detroit 551): < 4.30; GI50 (DU-145): 0.0309 µM; CC50 (DU-145; [6]): > 100 µM; TGI (DU-145; read-out: pTGI (converted)): 0.257 µM; GI50 (PC-3): 0.0977 µM; CC50 (PC-3; [6]): > 100 µM; TGI (PC-3; read-out: pTGI): > 100 µM; GI50 (UO-31): 0.182 µM; CC50 (UO-31; [6]): > 100 µM; TGI (UO-31; read-out: pTGI): > 100 µM; GI50 (CAKI-1): 0.0832 µM; CC50 (CAKI-1; [6]): > 100 µM; TGI (CAKI-1; read-out: pTGI): > 100 µM; GI50 (OVCAR-5): > 100 µM; CC50 (OVCAR-5; [6]): > 100 µM; TGI (OVCAR-5; read-out: pTGI): > 100 µM; GI50 (UACC-62): 0.646 µM; CC50 (UACC-62; [6]): > 100 µM; TGI (UACC-62; read-out: pTGI): > 100 µM; GI50 (MDA-MB-435): 0.01 µM; TGI (MDA-MB-435; read-out: pTGI (converted)): 0.0295 µM; GI50 (U-251): 0.0468 µM; CC50 (U-251; [6]): 87.1 µM; TGI (U-251; read-out: pTGI (converted)): 14.5 µM; GI50 (SNB-75): 0.0347 µM; CC50 (SNB-75; [6]): 77.6 µM; TGI (SNB-75; read-out: pTGI (converted)): 13.2 µM; GI50 (SNB-19): 0.0741 µM; CC50 (SNB-19; [6]): > 100 µM; TGI (SNB-19; read-out: pTGI): > 100 µM; GI50 (SF-295): 0.11 µM; TGI (SF-295; read-out: pTGI (converted)): 11.2 µM; GI50 (SW-620): 0.0447 µM; CC50 (SW-620; [6]): > 100 µM; TGI (SW-620; read-out: pTGI): > 100 µM; GI50 (HT-29): 0.0759 µM; CC50 (HT-29; [6]): > 100 µM; TGI (HT-29; read-out: pTGI): > 100 µM; GI50 (HCT-15): 0.0537 µM; CC50 (HCT-15; [6]): > 100 µM; TGI (HCT-15; read-out: pTGI): > 100 µM; GI50 (HCC 2998): 0.0457 µM; CC50 (HCC 2998; [6]): > 100 µM; TGI (HCC 2998; read-out: pTGI): > 100 µM; GI50 (HCT-116): 0.0355 µM; CC50 (HCT-116; [6]): > 100 µM; TGI (HCT-116; read-out: pTGI): > 100 µM; GI50 (COLO 205): 0.0537 µM; TGI (COLO 205; read-out: pTGI (converted)): 0.219 µM; CC50 (NCI-H522 [4]): 3.89 µM; GI50 (NCI-H322M): 0.0724 µM; CC50 (NCI-H322M; [6]): > 100 µM; TGI (NCI-H322M; read-out: pTGI): > 100 µM; GI50 (NCI-H460): 0.324 µM; pIC50 (NCI-H460): 5.67; LC50 (NCI-H460): > 100 µM; TGI (NCI-H460; read-out: pTGI): > 100 µM; GI50 (NCI-H23): 0.126 µM; CC50 (NCI-H23; [6]): > 100 µM; TGI (NCI-H23; read-out: pTGI (converted)): 81.3 µM; CC50 [5, 6]: > 100 µM; TGI ([5]; read-out: pTGI): > 100 µM; GI50 (K562): 0.0234 µM; CC50 (K562; [6]): > 100 µM; TGI (K562; read-out: pTGI): > 100 µM; GI50 (CCRF-CEM): 0.0324 µM; CC50 (CCRF-CEM; [6]): > 100 µM; TGI (CCRF-CEM; read-out: pTGI): > 100 µM

— ChEMBL document CHEMBL2417372, “Design, synthesis, and mechanism of action of 2-(3-hydroxy-5-methoxyphenyl)-6-pyrrolidinylquinolin-4-one as a potent anticancer lead” (Bioorg Med Chem Lett, 2013)
